Measurements of several laboratories.
MAK: Serine/threonine-protein kinase MAK (MAK, Homo sapiens, UniProt P20794)
ACSL4: Long-chain-fatty-acid--CoA ligase 4 (ACSL4, Homo sapiens, UniProt O60488)
RIOK3: Serine/threonine-protein kinase RIO3 (RIOK3, Homo sapiens, UniProt O14730)

`C1=C/COCc2cc(ccc2OCCN2CCCC2)Nc2nccc(n2)-c2cccc(c2)COC/1` gave a remaining binding of 100% (MAK; binding; 0.1 µM).
For `CCN1/C(=C/C(C)=O)Sc2ccc(F)cc21`, the inhibition was 1.73% (5-hydroxytryptamine receptor 1B (HTR1B, Homo sapiens, UniProt P28222); ligand displacement; radioligand; 10 µM).
`C#Cc1cc(-c2cc(Nc3nc(N[C@@H](C)c4ccc(F)cn4)ncc3Cl)n[nH]2)ccc1C=O` has an inhibition of 7.93% (Serine/threonine-protein kinase 33 (STK33, Homo sapiens, UniProt Q9BYT3); enzyme activity; inhibitor; 0.2 µM).
`COc1ccc(CC2SC(=O)NC2=O)cc1` (stereo not shown) gave an inhibition of 13% (ACSL4; enzyme activity; inhibitor; 10 µM).
For `Cc1cc(S(=O)(=O)N[C@H]2CC[C@H](CN3CCN(c4ccc(C5CCC(=O)NC5=O)cc4F)CC3)CC2)ccc1Nc1ncc(C(F)(F)F)c(N2CCC[C@](C)(O)C2)n1` (stereo partly shown), the remaining binding was 58% (RIOK3; binding; competition with immobilised ligand; 1 µM).
With `COC(=O)/C=C/c1ccc(OCCN(C)C(=O)c2ccccc2)cc1` the ΔTm was 5.3 °C (ACSL4; thermal stability; DSF; 5 µM).
`NC/C(=C\F)COc1cccc(Cn2c(=S)[nH]c(=O)c3[nH]cnc32)c1` has an inhibition of less than 50% (Prostaglandin E2 receptor EP4 subtype (PTGER4, Homo sapiens, UniProt P35408); ligand displacement; radioligand; 10 µM).
With `C[C@]1(O)CCCN(c2nc(Nc3ccc(S(=O)(=O)N[C@H]4CC[C@H](CN5CCN(c6ccc(C7CCC(=O)NC7=O)cc6F)CC5)CC4)cc3F)ncc2C(F)(F)F)C1` (stereo partly shown) the remaining binding was 100% (RIOK3; binding; competition with immobilised ligand; 1 µM).
For `COc1ccc2oc(-c3ccc4nc(N)oc4c3)c/c(=N\c3ccccc3NC(=O)CCN)c2c1`, the remaining binding was 104% (Death-associated protein kinase 1 (DAPK1, Homo sapiens, UniProt P53355); binding; 1 µM).
With `CNS(=O)(=O)c1ccc(Nc2ncc(C(F)(F)F)c(N3CCC[C@](C)(O)C3)n2)c(C)c1` the remaining binding was 14% (Mitogen-activated protein kinase 7 (MAPK7, Homo sapiens, UniProt Q13164); binding; competition with immobilised ligand; 1 µM).
The inhibition of `CN1CCc2c(c3ccccc3n2Cc2ccc(C(=O)NO)cc2)C1` is reported as 94.8% (Protein deacetylase HDAC6 (HDAC6, Homo sapiens, UniProt Q9UBN7); enzyme activity; inhibitor; fluorescence; 0.5 µM).
For `CCCCC(=O)Nc1ccc(-c2ccc3ncn(CCC)c(=O)c3c2)cn1`, the remaining binding was 71% (MAK; binding; competition with immobilised ligand; 0.5 µM).
`C[C@]1(O)CCCN(c2nc(Nc3ccc(S(=O)(=O)N[C@H]4CC[C@H](CN5CCN(c6ccc(C7CCC(=O)NC7=O)cc6F)CC5)CC4)cc3Cl)ncc2C(F)(F)F)C1` (stereo partly shown) has a remaining binding of 52% (RIOK3; binding; competition with immobilised ligand; 1 µM).
